For five compounds, EC50 and IC50 results are on record in ChEMBL document CHEMBL2375268, “Design, synthesis and antiproliferative properties of some new 5-substituted-2-iminobenzimidazole derivatives” (Eur J Med Chem, 2013).

A short description of test [1]: Antiproliferative activity against human LEP-3 cells after 24 hrs by MTS assay. Format: cell-based. Particulars: LEP-3, 24 h. In short, it runs like this: (§1)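 Compounds taken up in DMSO at 0.5 mg/ml stock, then diluted 1:10, 1:100, 1:1000 and 1:10 000. Cells exposed 24 h; cells in unmodified medium served as control. MTS added, 4 h at 37 °C in 5% CO2/95% air, absorbance read at 490 nm. Viability given as % of untreated control per concentration, mean of three independent assays. IC50 (cancer lines) or EC50 (Lep-3) derived from plotted curves.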
In general terms: Tetrazolium dyes change colour on reduction, which living cells bring about.

The test system of a further test is HepG2. As to the kind of experiment: Antiproliferative activity against human HepG2 cells after 24 hrs by MTS assay. It is filed as functional, cell-based. Particulars: HepG2, 24 h. Put shortly: as §1
Another test relates to HeLa. As to the kind of experiment: Antiproliferative activity against human HeLa cells after 24 hrs by MTS assay. It is filed as functional, cell-based. In short, it runs like this:
as §1

Another test has as its system HT-29. As to the kind of experiment: Antiproliferative activity against human HT-29 cells after 24 hrs by MTS assay. It is filed as functional, cell-based. Particulars: HT-29, 24 h. Put shortly:
as §1

The next test has as its system MDA-MB-231. As to the kind of experiment: Antiproliferative activity against human MDA-MB-231 cells after 24 hrs by MTS assay. It is filed as functional, cell-based. Particulars: MDA-MB-231, 24 h. Put shortly: as §1

The EC50 is the concentration giving half of the maximal effect. Read a high EC50 as lower potency in that assay. `CCCCn1c(=N)n(CCCC)c2cc([N+](=O)[O-])ccc21`: the EC50 in test [1] is 114 nM; in the test with HepG2 it was 142 nM; in the test on HeLa it was 158 nM; in the test on HT-29, 177 nM; with MDA-MB-231, 86 nM.

As to `N#CCCCCn1c(=N)n(CCCCC#N)c2cc(C(=O)c3ccccc3)ccc21`, the half-maximal effective concentration (EC50) in test [1] was 68 nM; in the test with HepG2, 94.1 nM; with HeLa it was 0.015 nM; with HT-29, 46.7 nM; with MDA-MB-231, 119 nM.

The IC50 is the point on the concentration scale where inhibition reaches its midpoint. Low readings indicate greater potency in that assay, high ones weaker potency in that assay. In the case of `CCOC(=O)Cn1c(=N)n(CC(=O)OCC)c2cc(C(=O)c3ccccc3)ccc21`, the results for the EC50 (in test [1]; in the test with HepG2; in the test with MDA-MB-231) were 73 nM, 70.1 nM and 0.28 nM, respectively. The compound further came in with an IC50 with HT-29 of 0.64 nM.

Turning to `N=c1n(CC(=O)N/N=C/c2ccc3c(c2)OCO3)c2ccc(C(=O)c3ccccc3)cc2n1CC(=O)N/N=C/c1ccc2c(c1)OCO2`, the concentration for a half-maximal effect (EC50) in test [1] amounted to 0.21 nM; in the test with HepG2, 10.2 nM; with HeLa, 0.25 nM. Also, the IC50 with HT-29 was determined as 2.83 nM; in the test on MDA-MB-231 it was 6.2 nM.

For `N=c1n(CC(=O)N/N=C/c2ccc(F)cc2)c2ccc([N+](=O)[O-])cc2n1CC(=O)N/N=C/c1ccc(F)cc1`, the results for the EC50 (in test [1]; in the test with HT-29; in the test on MDA-MB-231) were 12.2 nM, 24.5 nM and 17 nM, respectively. Besides, the results for the IC50 with HepG2 and with HeLa were 7.27 nM and 117 nM, respectively.
